Experimental data: ChEMBL document CHEMBL4049418, “6-OH-Phenanthroquinolizidine Alkaloid and Its Derivatives Exert Potent Anticancer Activity by Delaying S Phase Progression” (J Med Chem, 2017)
Activity calls are given as the source filed them. The calls are words filed in the database; no cut-off is given here.

How the values were obtained:
KB-V1 = assay: Growth inhibition of human KBV1 cells after 8 days by methylene blue-staining based spectrophotometry; format: functional; conditions: KB-V1, 192 h
Bel-7402 [1] = assay: Inhibition of DNA synthesis in human Bel7402 cells assessed as BrdU incorporation at 10 uM preincubated for 1 hr followed by BrdU addition for 30 mins by FITC/propidium iodide staining based flow cytometry (reference value: 35.5%); format: functional; set-up: scale not given: the % may be the effect or the level left
Outline: (§1)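 BEL-7402 cells (3 × 10⁵ per well) exposed to compounds 1 h, then labeled with 10 μM BrdU for 30 min; trypsinized, fixed in 70% ethanol at −20 °C ≥1 h, 2 N HCl 20 min, neutralized with 0.1 M borate, stained with anti-BrdU-FITC plus PI 30 min; BrdU-positive cells quantified by flow cytometry; three independent experiments, mean + SD.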

Bel-7402 [2] = assay: Induction of apoptosis in human Bel7402 cells assessed as viable cells at 10 uM after 72 hrs by Annexin V/propidium iodide staining based flow cytometric analysis (reference value: 92.4%); format: functional; conditions: Bel-7402, 72 h, read-out: Activity
Bel-7402 [3] = assay: Induction of apoptosis in human Bel7402 cells assessed as early apoptotic cells at 10 uM after 72 hrs by Annexin V/propidium iodide staining based flow cytometric analysis (reference value: 3.66%); format: functional
Outline: (§2)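 BEL-7402 cells (3 × 10⁵ per well, 6-well plates) exposed for 72 h. Harvested, PBS-washed, resuspended in cold binding buffer with annexin V–FITC and PI, and stained 15 min in the dark at room temperature. Early apoptotic, late apoptotic and necrotic fractions quantified by flow cytometry.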

Bel-7402 [4] = assay: Inhibition of colony formation in human Bel7402 cells at 0.01 to 10 uM after 24 hrs by SRB staining-based plate colony formation assay; format: functional, cell-based
Outline: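 BEL-7402 cells seeded at 200 per well, treated in triplicate 24 h, washed twice with PBS, then grown 12 days in fresh medium; colonies stained with SRB and those ≥1 mm diameter counted; three independent experiments, mean ± SD.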

[5] = Growth inhibition of human KB-7d cells after 8 days by methylene blue-staining based spectrophotometry; format: functional; conditions: KB7D, 192 h
Bel-7402 [6] = assay: Induction of apoptosis in human Bel7402 cells assessed as necrotic cells at 10 nM after 72 hrs by Annexin V/propidium iodide staining based flow cytometric analysis (reference value: 0.38%); format: functional
Bel-7402 [7] = assay: Induction of apoptosis in human Bel7402 cells assessed as early apoptotic cells at 1 nM after 72 hrs by Annexin V/propidium iodide staining based flow cytometric analysis (reference value: 3.66%); format: functional; outline: as §2
Bel-7402 [8] = assay: Induction of DNA damage in human Bel7402 cells assessed as increase in CHK2 phosphorylation at Thr68 residue at 1 to 100 nM after 1 hr by Western blot analysis; format: functional, cell-based
Outline: (§3)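 BEL-7402 cells (1.5 × 10⁵ per well, 12-well plates) exposed to compounds for 1 h. Phospho-Chk1 Ser345, phospho-Chk2 Thr68 and γH2AX detected by Western blot. Camptothecin at 1 μM served as the DNA-damage reference.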

KB [9] = assay: Cell cycle arrest in human KB cells assessed as delay in progression of S-phase to G2-phase at 10 nM pre-treated with aphidicolin for 16 hrs followed by compound addition measured up to 12 hrs by propidium iodide staining-based flow cytometric method; format: functional
Outline: (§4)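 Exponentially growing cells synchronized in early S phase with 0.2 μg/mL aphidicolin for 16 h. Cells released into fresh medium with or without compound for set times. Ethanol-fixed, stained with PI/RNase, and cell cycle distribution read by flow cytometry. Representative of three independent experiments.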

SMMC-7721 = assay: Cell cycle arrest in human SMMC7721 cells assessed as delay in progression of S-phase to G2-phase at 1 to 10 nM pre-treated with aphidicolin for 16 hrs followed by compound addition measured after 24 hrs by propidium iodide staining-based flow cytometric method; format: functional; outline: as §4
Bel-7402 [10] = assay: Cell cycle arrest in human Bel7402 cells assessed as accumulation in S-phase after 24 hrs by propidium iodide staining-based flow cytometry; format: functional
Outline: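 BEL-7402 cells exposed for 24 h, then fixed in 70% ethanol at −20 °C for ≥1 h. Stained with 50 μg/mL propidium iodide plus 10 μg/mL RNase A for 30 min in the dark at room temperature. DNA content read by flow cytometry on ≥1.0 × 10⁴ cells per sample.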

[11] = Selectivity ratio of IC50 for human MRC5 cells to IC50 for human A549 cells
Outline: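 SRB assay: A549 (F-12, 10% FBS) and MRC-5/MRC-9 (EMEM, 10% FBS) treated in triplicate 72 h, fixed with ice-cold 10% TCA, stained with 0.4% SRB in 1% acetic acid, absorbance 540 nm; IC₅₀ by four-parameter logistic fit, mean of ≥3 independent experiments.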

Bel-7402 [12] = assay: Induction of necrosis in human Bel7402 cells after 72 hrs by trypan blue exclusion assay; format: functional, cell-based
Outline: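 BEL-7402 cells seeded at 5 × 10⁴ per well, exposed to compounds 72 h; trypsinized, stained with 0.4% Trypan blue (9:1 dilution) for 3 min; unstained (viable) and stained (necrotic) cells counted separately on a hemocytometer.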

Bel-7402 [13] = assay: Induction of apoptosis in human Bel7402 cells assessed as viable cells at 10 nM after 72 hrs by Annexin V/propidium iodide staining based flow cytometric analysis (reference value: 92.4%); format: functional; conditions: Bel-7402, 72 h, read-out: Activity
Bel-7402 [14] = assay: Induction of apoptosis in human Bel7402 cells assessed as viable cells at 1 nM after 72 hrs by Annexin V/propidium iodide staining based flow cytometric analysis (reference value: 92.4%); format: functional; conditions: Bel-7402, 72 h, read-out: Activity
Bel-7402 [15] = assay: Cell cycle arrest in human Bel7402 cells assessed as delay in progression of S-phase to G2-phase at 10 nM pre-treated with aphidicolin for 16 hrs followed by compound addition measured up to 24 hrs by propidium iodide staining-based flow cytometric method; format: functional; outline: as §4
Bel-7402 [16] = assay: Induction of DNA damage in human Bel7402 cells assessed as increase in CHK1 phosphorylation at Ser345 residue at 1 to 100 nM after 1 hr by Western blot analysis; format: functional, cell-based; outline: as §3
KB [17] = assay: Cell cycle arrest in human KB/VCR cells assessed as delay in progression of S-phase to G2-phase at 10 nM pre-treated with aphidicolin for 16 hrs followed by compound addition measured up to 12 hrs by propidium iodide staining-based flow cytometric method; format: functional; outline: as §4
Bel-7402 [18] = assay: Induction of apoptosis in human Bel7402 cells assessed as late apoptotic cells at 10 nM after 72 hrs by Annexin V/propidium iodide staining based flow cytometric analysis (reference value: 3.6%); format: functional; outline: as §2
Bel-7402 [19] = assay: Cell cycle arrest in human Bel7402 cells assessed as delay in progression of S-phase to G2-phase at 1 to 3 nM pre-treated with aphidicolin for 16 hrs followed by compound addition measured after 4 hrs by propidium iodide staining-based flow cytometric method; format: functional; outline: as §4
Bel-7402 [20] = assay: Antiproliferative activity against human Bel7402 cells assessed as reduction in cell viability at 0.12 to 10 nM up to 10 days by fluorescence-based cell imaging method; format: functional
Outline: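 Live-cell imaging (IncuCyte ZOOM) of BEL-7402 cells seeded at 1.5 × 10⁴ per well in 12-well plates. Cells treated in triplicate with a concentration gradient and imaged continuously for 10 days to build growth curves.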

Bel-7402 [21] = assay: Inhibition of DNA synthesis in human Bel7402 cells assessed as BrdU incorporation at 10 nM preincubated for 1 hr followed by BrdU addition for 30 mins by FITC/propidium iodide staining based flow cytometry (reference value: 35.5%); format: functional; set-up: scale not given: the % may be the effect or the level left; outline: as §1

With COc1cc2c3c(c4cc(OC)c(OC)cc4c2cc1OC)[C@H](O)[C@@H]1CCCN1C3 the GI50 (KB-V1) was 30 nM, the Activity (Bel-7402 [1]) was 1.9% and the viability at 10 µM (Bel-7402 [2]) was 85.1%. The Activity (Bel-7402 [3]) was 2.06%, the inhibition (Bel-7402 [4]) was “Active” and the GI50 [5] was 30 nM.

With COc1cc2c3c(c4ccc(O)cc4c2cc1OC)CN1CCCC[C@@H]1C3 the Activity (Bel-7402 [6]) was 0.94%, the Activity (Bel-7402 [7]) was 3.11% and the Activity (Bel-7402 [8]) was “inactive”. The Activity (KB [9]) was “Active”, the Activity (SMMC-7721) was “Active” and the Activity (Bel-7402 [10]) was “Dose-dependent effect”. For the same molecule, the “Ratio IC50” value [11] was 3 - 4, the Activity (Bel-7402 [12]) was “Dose-dependent effect” and the viability at 0.01 µM (Bel-7402 [13]) was 81%. For the same molecule, the viability at 0.001 µM (Bel-7402 [14]) was 94.4%, the Activity (Bel-7402 [15]) was “Active” and the Activity (Bel-7402 [16]) was “inactive”. For the same molecule, the Activity (KB [17]) was “Active”, the Activity (Bel-7402 [18]) was 14.2% and the Activity (Bel-7402 [19]) was “Active”. For the same molecule, the inhibition (Bel-7402 [20]) was “Active” and the Activity (Bel-7402 [21]) was 5.07%.
